The ED50 is the dose at which the effect has come halfway, by size or by number of responders.

What all share (format): functional
The species entered for assay [1] is Mus musculus. The assay can be described thus: Effect on loss of traction (Tr) in Carworth farms male albino mice. The procedure, abridged: (§1)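 Male albino CF-1 mice (18–22 g). Compounds were dissolved or suspended in 0.25% aqueous methylcellulose and given ip to groups of four or six mice per dose, at multiple dose levels spaced 0.3 log apart. ED50 values were calculated by the Spearman–Karber method.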

Assay [2] is filed under the species Mus musculus. Briefly: Effect on antagonism of nicotine-induced tonic-extensor convulsions (TE) in Carworth farms male albino mice. The procedure, abridged: as §1
For assay [3], the species on record is Mus musculus. Briefly: Effect on antagonism of nicotine-induced tonic-extensor convulsions (TE) in Carworth farms male albino mice. The procedure, abridged:
as §1

The species entered for assay [4] is Mus musculus. The assay can be described thus: Effect on pentylenetetrazole-induced clonic convulsions (P) in Carworth farms male albino mice. The procedure, abridged:
as §1

For assay [5], the species on record is Mus musculus. Briefly: Effect on antagonism of nicotine-induced death (D) in Carworth farms male albino mice. The procedure, abridged: as §1
The species named for assay [6] is Mus musculus. Briefly: Effect on bicuculline-induced tonic-extensor convulsions (B) in Carworth farms male albino mice. The procedure, abridged: as §1
The species named for assay [7] is Mus musculus. The assay can be described thus: Effect on potentiation of gamma-butyrolactone-induced sleep (gamma-B) in Carworth farms male albino mice. The procedure, abridged: as §1
Assay [8] is filed under the species Mus musculus. The assay can be described thus: Effect on prolongation of hypoxic survival time (HS) in Carworth farms male albino mice. The procedure, abridged: as §1
Assay [9] is filed under the species Mus musculus. The assay can be described thus: Effect on bicuculline-induced tonic-extensor convulsions (B) in Carworth farms male albino mice. The procedure, abridged:
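CF-1 male albino mice, 18–22 g. Unless otherwise indicated, compounds were dissolved or suspended in 0.25% aqueous methylcellulose and given ip to groups of 4 or 6 mice per dose. Several dose levels were spaced at 0.3 log intervals. ED50 was calculated by the Spearman–Karber method.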

For the molecule `Cc1nnc2n1-c1ccc(Cl)cc1CN=C2N1CCCCC1`, the ED50 in the assay filed under Mus musculus [1] and in the assay listed under Mus musculus [2] was greater than 100 mg/kg throughout.

`Cc1nnc2n1-c1ccc(Cl)cc1C(N1CCCC1)=NC2`: the ED50 was 18 mg/kg in the assay filed under Mus musculus [3]; greater than 50 mg/kg in the assay filed under Mus musculus [4]; greater than 100 mg/kg in the assay filed under Mus musculus [1]; 18 mg/kg in the assay filed under Mus musculus [5]; greater than 50 mg/kg in the assay listed under Mus musculus [6]; 7.4 mg/kg in the assay listed under Mus musculus [7]. Further, in the assay listed under Mus musculus [8], the ED50 was greater than 50 mg/kg.

Turning to `Cc1nnc2n1-c1ccc(Cl)cc1C(N1CCCCCC1)=NC2`, the ED50 in the assay listed under Mus musculus [3], in the assay listed under Mus musculus [1] and in the assay filed under Mus musculus [5] was greater than 100 mg/kg in each case.

`Cc1nnc2n1-c1ccc(Cl)cc1C(N1CCN(C)CC1)=NC2`: the ED50 in the assay listed under Mus musculus [3], in the assay listed under Mus musculus [1] and in the assay listed under Mus musculus [5] was greater than 100 mg/kg throughout.

`Cc1nnc2n1-c1ccc(Cl)cc1C(N1CCN(c3ccccc3)CC1)=NC2`: the ED50 in the assay listed under Mus musculus [3], in the assay filed under Mus musculus [1] and in the assay filed under Mus musculus [5] was greater than 100 mg/kg throughout.

On to `Cc1nnc2n1-c1ccc(Cl)cc1CN=C2N1CCCC1`, for which the ED50 in the assay listed under Mus musculus [3], in the assay filed under Mus musculus [1], in the assay filed under Mus musculus [9] and in the assay listed under Mus musculus [7] was greater than 6 mg/kg in each case.

With `CCCCCCNC1=NCc2nnc(C)n2-c2ccc(Cl)cc21`, the ED50 in the assay listed under Mus musculus [3], in the assay filed under Mus musculus [1] and in the assay listed under Mus musculus [5] was greater than 100 mg/kg each time.

As for `Cc1nnc2n1-c1ccc(Cl)cc1C(N1CCCCC1)=NC2`, the ED50 is 0.4 mg/kg in the assay listed under Mus musculus [3]; 1.1 mg/kg in the assay filed under Mus musculus [4]; 0.3 mg/kg in the assay filed under Mus musculus [1]; 0.4 mg/kg in the assay filed under Mus musculus [5]; 0.7 mg/kg in the assay filed under Mus musculus [6]; 0.9 mg/kg in the assay filed under Mus musculus [7]. The molecule further showed an ED50 in the assay filed under Mus musculus [8] of 0.3 mg/kg.

Consider `Cc1nnc2n1-c1ccc(Cl)cc1CN=C2N1CCOCC1`, for which the ED50 in the assay filed under Mus musculus [3] was greater than 100 mg/kg; in the assay listed under Mus musculus [4], 40 mg/kg; in the assay listed under Mus musculus [1], greater than 100 mg/kg; in the assay listed under Mus musculus [6], greater than 50 mg/kg; in the assay listed under Mus musculus [7] it was greater than 50 mg/kg.

`Cc1nnc2n1-c1ccc(Cl)cc1CN=C2N1CCN(C)CC1`: the ED50 in the assay listed under Mus musculus [3] was greater than 100 mg/kg; in the assay listed under Mus musculus [4] it was greater than 50 mg/kg; in the assay filed under Mus musculus [1] it was greater than 100 mg/kg; in the assay listed under Mus musculus [6], greater than 50 mg/kg; in the assay filed under Mus musculus [7] it was 40 mg/kg; in the assay filed under Mus musculus [8] it was 40 mg/kg.

Consider `Cc1nnc2n1-c1ccc(Cl)cc1C(N1CCOCC1)=NC2`, for which the ED50 in the assay listed under Mus musculus [3] was 80 mg/kg; in the assay filed under Mus musculus [1] it was greater than 100 mg/kg; in the assay listed under Mus musculus [5], 71 mg/kg.

On to `Cc1nnc2n1-c1ccc(Cl)cc1CN=C2N1CCCCCC1`, for which the ED50 in the assay filed under Mus musculus [3] and in the assay filed under Mus musculus [1] was greater than 100 mg/kg in each case.

As to `Cc1nnc2n1-c1ccc(Cl)cc1C(N1CCN(CCO)CC1)=NC2`, the ED50 in the assay filed under Mus musculus [3], in the assay listed under Mus musculus [1] and in the assay listed under Mus musculus [5] was greater than 100 mg/kg in each case.

For `Cc1nnc2n1-c1ccc(Cl)cc1C(c1ccccc1)=NC2` [ALPRAZOLAM], the ED50 came out at 0.02 mg/kg in the assay listed under Mus musculus [3]; 0.1 mg/kg in the assay listed under Mus musculus [4]; 0.6 mg/kg in the assay filed under Mus musculus [1]; 0.02 mg/kg in the assay listed under Mus musculus [5]; 0.2 mg/kg in the assay listed under Mus musculus [6]; 0.08 mg/kg in the assay listed under Mus musculus [7]. This molecule also showed an ED50 in the assay filed under Mus musculus [8] of 0.2 mg/kg.

As for `CN1C(=O)CN=C(c2ccccc2)c2cc(Cl)ccc21` [DIAZEPAM], the ED50 in the assay listed under Mus musculus [3] turned out to be 0.28 mg/kg; in the assay listed under Mus musculus [4], 0.1 mg/kg; in the assay listed under Mus musculus [1], 7 mg/kg; in the assay filed under Mus musculus [5] it was 0.28 mg/kg; in the assay filed under Mus musculus [6], 2.6 mg/kg; in the assay listed under Mus musculus [7], 0.035 mg/kg. The molecule further yielded an ED50 in the assay filed under Mus musculus [8] of 0.2 mg/kg.

The record behind these values is ChEMBL document CHEMBL1121489, “6-(Substituted-amino)-4H-s-triazolo[4,3-a][1,4]benzodiazepines and 4-(substituted-amino)-6H-s-triazolo[4,3-a][1,4]benzodiazepines with potential antianxiety activity” (1980).
